Measured values taken from ChEMBL document CHEMBL1132174, “Anti-AIDS agents. 37. Synthesis and structure-activity relationships of (3'R,4'R)-(+)-cis-khellactone derivatives as novel potent anti-HIV agents” (J Med Chem, 1999).
pEC50, pIC50: −log10 of the molar value.

Legend:
[1] = test system: CEM-SS; assay: The compound was tested for anti HIV activity in CEM-SS cell lines; format: functional, cell-based; conditions: Homo sapiens
Procedure, shortened: (§1)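 Run at NCI in the CEM-SS T4 lymphocyte line. The agent was dissolved in DMSO, diluted 1:100 in medium, then serially diluted in half-log10 steps, giving a 1:200 final compound dilution. Cells were added, followed shortly by HIV-1, and incubated for 6 days at 37 °C in 5% CO2. Viable cells were read by XTT formazan spectrophotometry, with microscopic confirmation. Drug-treated infected wells were compared against drug-treated uninfected (toxicity) wells and untreated controls.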

[2] = Therapeutic index value of the cpmpound against CEM-SS cells; format: cell-based; conditions: human, read-out: Therapeutic index; procedure, shortened: as §1
[3] = test system: Human immunodeficiency virus 1; assay: Antiviral activity against HIV-1 in H9 lymphocytes.; format: functional, organism-based
[4] = test system: Human immunodeficiency virus 1; assay: Anti-HIV activity in H9 lymphocytes.; format: functional, organism-based
[5] = Therapeutic index in H9 lymphocytes.; format: cell-based; conditions: human, read-out: Therapeutic index
[6] = test system: CEM-SS; assay: The compound was tested for anti HIV activity in CEM-SS cell lines; Inactive; format: functional, cell-based, Homo sapiens; procedure, shortened: as §1
[7] = Therapeutic index value of the cpmpound against CEM-SS cells; Inactive; format: cell-based; conditions: human; procedure, shortened: as §1
[8] = test system: H9; assay: The compound was tested for anti HIV activity in H9 lymphocytes; No suppression; format: functional, cell-based, Homo sapiens
[9] = Therapeutic index value against H9 lymphocytes; No suppression; format: cell-based; conditions: human

| SMILES | pEC50 [1] | pIC50 [1] | selectivity ratio [2] | pEC50 [3] | pIC50 ([4]; Human immunodeficiency virus 1) | selectivity ratio [5] | EC50 [6] | Therapeutic index [7] | EC50 [8] | Therapeutic index [9] | pIC50 [4] |
| --- | --- | --- | --- | --- | --- | --- | --- | --- | --- | --- | --- |
| CC1(C)Oc2ccc3ccc(=O)oc3c2[C@@H](OC(=O)C23CCC(C)(C(=O)O2)C3(C)C)[C@H]1OC(=O)C12CCC(C)(C(=O)O1)C2(C)C (stereo partly drawn) | 6.59 | 4.59 | 100 | 9.59 | 4.46 | 137000 |  |  |  |  |  |
| Cc1cc2ccc3c(c2oc1=O)[C@@H](OC(=O)C12CCC(C)(C(=O)O1)C2(C)C)[C@@H](OC(=O)C12CCC(C)(C(=O)O1)C2(C)C)C(C)(C)O3 (stereo partly drawn) | 6.67 | < 4.90 | > 58.7 | 10.28 | < 3.95 | > 2.15e+06 |  |  |  |  |  |
| Cc1cc2ccc(=O)oc2c2c1OC(C)(C)[C@H](OC(=O)C13CCC(C)(C(=O)O1)C3(C)C)[C@@H]2OC(=O)C12CCC(C)(C(=O)O1)C2(C)C (stereo partly drawn) | 6.42 | < 3.70 | > 532 | 6.82 | 4.48 | 218 |  |  |  |  |  |
| Cc1cc2c(c3oc(=O)ccc13)[C@@H](OC(=O)C13CCC(C)(C(=O)O1)C3(C)C)[C@@H](OC(=O)C13CCC(C)(C(=O)O1)C3(C)C)C(C)(C)O2 (stereo partly drawn) | 7.20 | < 3.70 | > 3150 | 12.62 | < 4.02 | > 3.97e+08 |  |  |  |  |  |
| COc1cc2c(c3oc(=O)ccc13)[C@@H](OC(=O)C13CCC(C)(C(=O)O1)C3(C)C)[C@@H](OC(=O)C13CCC(C)(C(=O)O1)C3(C)C)C(C)(C)O2 (stereo partly drawn) | 6.89 | < 3.70 | > 1560 | 9.72 | < 3.82 | > 797000 |  |  |  |  |  |
| COc1cc(=O)oc2c3c(ccc12)OC(C)(C)[C@H](OC(=O)C12CCC(C)(C(=O)O1)C2(C)C)[C@@H]3OC(=O)C12CCC(C)(C(=O)O1)C2(C)C (stereo partly drawn) | 6.90 | < 3.70 | > 1600 | 8.52 | < 3.82 | > 51200 |  |  |  |  |  |
| COc1cc2ccc(=O)oc2c2c1OC(C)(C)[C@H](OC(=O)C13CCC(C)(C(=O)O1)C3(C)C)[C@@H]2OC(=O)C12CCC(C)(C(=O)O1)C2(C)C (stereo partly drawn) |  | < 3.70 |  | 4.80 | < 3.82 | > 9.68 | Not Active | Not Active |  |  |  |
| CC(=O)O[C@@H]1[C@H](OC(=O)C23CCC(C)(C(=O)O2)C3(C)C)c2c(ccc3c(C)cc(=O)oc23)OC1(C)C (stereo partly drawn) |  |  |  | 7.26 | 3.91 | 2230 |  |  |  |  |  |
| CCCc1cc(=O)oc2c3c(ccc12)OC(C)(C)[C@H](OC(=O)C12CCC(C)(C(=O)O1)C2(C)C)[C@@H]3OC(=O)C12CCC(C)(C(=O)O1)C2(C)C (stereo partly drawn) | 6.12 | < 3.70 | > 262 | 7.76 | < 3.82 | > 8630 |  |  |  |  |  |
| Cc1cc(=O)oc2c3c(ccc12)OC(C)(C)[C@H](OC(=O)Nc1cccc2ccccc12)[C@@H]3OC(=O)Nc1cccc2ccccc12 |  |  |  |  | 4.01 |  |  |  | Not Active | Not Active |  |
| CC(C)c1cc(=O)oc2c3c(ccc12)OC(C)(C)[C@H](OC(=O)C12CCC(C)(C(=O)O1)C2(C)C)[C@@H]3OC(=O)C12CCC(C)(C(=O)O1)C2(C)C (stereo partly drawn) | 6.23 | < 3.89 | > 219 | 7.50 | < 3.82 | > 4790 |  |  |  |  |  |
| Cc1cc(=O)oc2c3c(ccc12)OC(C)(C)[C@H](OC(=O)c1cccc(Br)c1)[C@@H]3OC(=O)c1cccc(Br)c1 |  |  |  |  | < 4.04 |  |  |  | Not Active | Not Active |  |
| CC1(C)Oc2ccc3c(-c4ccccc4)cc(=O)oc3c2[C@@H](OC(=O)C23CCC(C)(C(=O)O2)C3(C)C)[C@H]1OC(=O)C12CCC(C)(C(=O)O1)C2(C)C (stereo partly drawn) |  |  |  | 6.92 | < 3.84 | > 1190 |  |  |  |  |  |
| Cc1cc(=O)oc2c3c(ccc12)OC(C)(C)[C@H](OC(=O)C12CCC(C)(C(=O)O1)C2(C)C)[C@@H]3OC(=O)C12CC3CC(CC(C3)C1)C2 (stereo partly drawn) |  |  |  | 6.22 | 4.67 | 35.5 |  |  |  |  |  |
| COc1cc2ccc3c(c2oc1=O)[C@@H](OC(=O)C12CCC(C)(C(=O)O1)C2(C)C)[C@@H](OC(=O)C12CCC(C)(C(=O)O1)C2(C)C)C(C)(C)O3 (stereo partly drawn) | 6.31 | 4.77 | 34 | 8.62 | < 3.82 | > 64300 |  |  |  |  |  |
| CC1(C)Oc2ccc3c(C(F)(F)F)cc(=O)oc3c2[C@@H](OC(=O)C23CCC(C)(C(=O)O2)C3(C)C)[C@H]1OC(=O)C12CCC(C)(C(=O)O1)C2(C)C (stereo partly drawn) |  |  |  | 5.74 | < 3.84 | > 80.1 |  |  |  |  |  |
| CC(=O)O[C@@H]1[C@H](OC(=O)C23CC4CC(CC(C4)C2)C3)c2c(ccc3c(C)cc(=O)oc23)OC1(C)C |  |  |  | 5.94 | 4.72 | 16.7 |  |  |  |  |  |
| Cc1cc(=O)oc2c3c(ccc12)OC(C)(C)[C@H](OC(=O)CC(C)C)[C@@H]3OC(=O)CC(C)C |  |  |  |  | 4.38 |  |  |  | Not Active | Not Active |  |
| CC(=O)O[C@@H]1c2c(ccc3c(C)cc(=O)oc23)OC(C)(C)[C@@H]1OC(C)=O |  |  |  | 4.08 | 3.77 | 2.06 |  |  |  |  |  |
| Cc1cc(=O)oc2c3c(ccc12)OC(C)(C)[C@H](O)[C@@H]3OC(=O)C12CCC(C)(C(=O)O1)C2(C)C (stereo partly drawn) |  |  |  |  | < 3.66 |  |  |  |  |  |  |
| Cc1cc(=O)oc2c3c(ccc12)OC(C)(C)[C@H](O)[C@@H]3OC(=O)C12CC3CC(CC(C3)C1)C2 |  |  |  |  | 4.36 |  |  |  | Not Active | Not Active |  |
| Cc1cc(=O)oc2c3c(ccc12)OC(C)(C)[C@H](OC(=O)C12CCC(C)(C(=O)O1)C2(C)C)[C@@H]3OC(=O)C12CCC(C)(C(=O)O1)C2(C)C (stereo in doubt; 8) | 7.20 | < 3.70 | > 3150 |  | < 3.90 |  |  |  |  |  |  |
| Cc1cc(=O)oc2c3c(ccc12)OC(C)(C)[C@H](OC(=O)C12CCC(C)(C(=O)O1)C2(C)C)[C@@H]3OC(=O)C12CCC(C)(C(=O)O1)C2(C)C (stereo in doubt; 19) |  |  |  |  |  |  |  |  |  |  | < 3.80 |
| Cc1cc(=O)oc2c3c(ccc12)OC(C)(C)[C@H](OS(=O)(=O)CC12CCC(CC1=O)C2(C)C)[C@@H]3O (stereo in doubt; 22) |  |  |  |  |  |  |  |  |  |  | 4.38 |
| Cc1cc(=O)oc2c3c(ccc12)OC(C)(C)[C@H](OS(=O)(=O)CC12CCC(CC1=O)C2(C)C)[C@@H]3O (stereo in doubt; 23) |  |  |  |  | 4.35 |  |  |  | Not Active | Not Active |  |
| Cc1cn([C@H]2C[C@H](N=[N+]=[N-])[C@@H](CO)O2)c(=O)[nH]c1=O [ZIDOVUDINE] | 8.42 | < 6.00 |  | 5.35 |  |  |  |  |  |  |  |
